Source: ChEMBL document CHEMBL5705902, “Role of G Protein-Coupled Receptor Kinases 2 and 3 in μ-Opioid Receptor Desensitization and Internalization” (Mol Pharmacol, 2015)
The source made the active and inactive calls. The calls are words filed in the database; no cut-off is given here.

Tests used:
[1] = molecular target: Aurora kinase B (Homo sapiens) (UniProt Q96GD4); test: Inhibition of human Aurora B assessed as remaining activity at 1 uM in presence of 32ATP relative to control
Method in brief: (§1)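 Express screen of 52 purified human kinases run as a radioactive filter-binding assay with 32ATP, at 1 μM inhibitor. ATP was at or below each kinase's calculated Km. Activity is given as percent of the activity without inhibitor. Run in duplicate; mean with S.D.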

[2] = molecular target: Rho-associated protein kinase 2 (Homo sapiens) (UniProt O75116); test: Inhibition of human ROCK 2 assessed as remaining activity at 1 uM in presence of 32ATP relative to control
Method in brief: (§2)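 Express panel of 52 purified human kinases run in vitro. Kinase activity was measured directly by a radioactive filter-binding assay with ³²ATP, at ATP levels at or below each kinase's calculated Km for ATP. The compound was tested at 1 μM. Each assay was run in duplicate, and activity is given as the mean percentage (with S.D.) of activity without inhibitor.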

[3] = molecular target: G protein-coupled receptor kinase 3 (Homo sapiens, UniProt P35626); test: Inhibition of human GRK3 in the presence of ATP
Chain of G protein-coupled receptor kinase 3 (P35626 whole entry): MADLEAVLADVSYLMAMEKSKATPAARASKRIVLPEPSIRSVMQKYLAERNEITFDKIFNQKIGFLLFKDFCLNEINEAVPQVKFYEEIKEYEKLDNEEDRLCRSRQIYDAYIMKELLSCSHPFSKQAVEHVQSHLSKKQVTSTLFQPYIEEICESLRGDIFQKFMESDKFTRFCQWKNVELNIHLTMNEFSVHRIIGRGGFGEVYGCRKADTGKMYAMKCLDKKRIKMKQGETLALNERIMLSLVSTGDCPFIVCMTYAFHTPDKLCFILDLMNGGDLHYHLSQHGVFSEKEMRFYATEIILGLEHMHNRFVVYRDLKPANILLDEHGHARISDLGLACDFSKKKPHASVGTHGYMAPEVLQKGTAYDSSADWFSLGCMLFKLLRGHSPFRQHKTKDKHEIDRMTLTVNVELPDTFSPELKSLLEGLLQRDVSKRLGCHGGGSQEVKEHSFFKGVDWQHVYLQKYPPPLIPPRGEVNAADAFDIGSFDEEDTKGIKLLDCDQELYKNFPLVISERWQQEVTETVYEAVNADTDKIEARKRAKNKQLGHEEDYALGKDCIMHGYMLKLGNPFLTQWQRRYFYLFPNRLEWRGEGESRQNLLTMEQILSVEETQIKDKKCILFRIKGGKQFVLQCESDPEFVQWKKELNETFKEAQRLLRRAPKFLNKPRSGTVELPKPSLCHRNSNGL

[4] = molecular target: Serine/threonine-protein kinase pim-1 (Homo sapiens) (UniProt P11309); test: Inhibition of human PIM1 assessed as remaining activity at 1 uM in presence of 32ATP relative to control; method in brief: as §2
Chain of Serine/threonine-protein kinase pim-1 (Homo sapiens) (P11309 whole entry, looked up): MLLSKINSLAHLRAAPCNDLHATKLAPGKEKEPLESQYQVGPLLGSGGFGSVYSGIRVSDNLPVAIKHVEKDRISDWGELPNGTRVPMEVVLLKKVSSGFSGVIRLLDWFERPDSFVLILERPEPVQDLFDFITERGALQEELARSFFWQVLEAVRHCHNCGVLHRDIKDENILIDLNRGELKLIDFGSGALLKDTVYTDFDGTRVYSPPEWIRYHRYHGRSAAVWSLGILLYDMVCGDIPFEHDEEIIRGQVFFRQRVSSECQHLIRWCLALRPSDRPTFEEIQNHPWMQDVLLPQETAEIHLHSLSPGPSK

[5] = molecular target: Calcium/calmodulin-dependent protein kinase kinase 2 (Homo sapiens) (UniProt Q96RR4); test: Inhibition of human CAMKKb assessed as remaining activity at 1 uM in presence of 32ATP relative to control; method in brief: as §1
Chain of Calcium/calmodulin-dependent protein kinase kinase 2 (Homo sapiens) (Q96RR4 2-588 limits assumed): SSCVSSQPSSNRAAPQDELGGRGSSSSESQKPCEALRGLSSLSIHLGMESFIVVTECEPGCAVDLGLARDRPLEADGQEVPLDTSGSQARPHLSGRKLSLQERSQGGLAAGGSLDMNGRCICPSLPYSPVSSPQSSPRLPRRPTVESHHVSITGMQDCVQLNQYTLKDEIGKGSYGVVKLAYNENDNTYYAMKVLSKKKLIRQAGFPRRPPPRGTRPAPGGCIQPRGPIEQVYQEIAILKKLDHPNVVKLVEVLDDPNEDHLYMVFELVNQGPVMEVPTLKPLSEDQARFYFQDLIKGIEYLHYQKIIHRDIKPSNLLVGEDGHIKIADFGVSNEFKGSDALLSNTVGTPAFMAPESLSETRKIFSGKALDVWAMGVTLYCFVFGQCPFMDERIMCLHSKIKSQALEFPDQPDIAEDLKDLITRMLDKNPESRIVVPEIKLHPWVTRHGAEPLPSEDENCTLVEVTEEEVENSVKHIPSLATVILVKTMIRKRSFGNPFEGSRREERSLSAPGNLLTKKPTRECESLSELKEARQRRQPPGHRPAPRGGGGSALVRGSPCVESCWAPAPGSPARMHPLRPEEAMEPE

[6] = molecular target: Mu-type opioid receptor (Rattus norvegicus) (UniProt P33535); test: Inhibition of MOPr desensitization in wistar rat LC neuron cells assessed as reduction in the endomorphin-2 induced desensitization at 30 uM incubated for 15 mins before; assay type: functional, cell-based
Method in brief: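 Whole-cell patch clamp of GIRK currents in locus coeruleus slices from male Wistar rats (5–8 weeks). Inhibitor was given at least 15 min before and during the agonist, all drugs by superfusion. Percent desensitization was taken over 10 min of opioid agonist application. Met-Enk n = 5, endomorphin-2 n = 6; ANOVA.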
Target sequence in this assay (P33535 whole entry, the tested form may be a part): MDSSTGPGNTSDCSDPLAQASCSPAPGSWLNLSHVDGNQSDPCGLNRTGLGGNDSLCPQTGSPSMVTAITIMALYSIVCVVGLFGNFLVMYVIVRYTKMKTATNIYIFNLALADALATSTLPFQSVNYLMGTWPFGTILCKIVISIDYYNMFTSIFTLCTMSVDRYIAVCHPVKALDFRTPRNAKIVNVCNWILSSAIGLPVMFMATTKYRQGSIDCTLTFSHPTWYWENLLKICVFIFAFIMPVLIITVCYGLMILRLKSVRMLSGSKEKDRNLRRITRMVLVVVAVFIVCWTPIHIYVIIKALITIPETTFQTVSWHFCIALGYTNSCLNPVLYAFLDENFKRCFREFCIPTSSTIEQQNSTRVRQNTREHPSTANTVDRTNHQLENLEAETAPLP

[7] = molecular target: Mu-type opioid receptor (Homo sapiens) (UniProt P35372); test: Inhibition of HA-tagged MOPr (unknown origin) stably expressed in human U2OS cells assessed as reduction in DAMGO induced large recruitment of arrestin-3 translocation at 30 uM preincubated for 30 mins by DiscoveRx PathHunter assay; assay type: functional, cell-based
Chain of Mu-type opioid receptor (Homo sapiens) (P35372 whole entry): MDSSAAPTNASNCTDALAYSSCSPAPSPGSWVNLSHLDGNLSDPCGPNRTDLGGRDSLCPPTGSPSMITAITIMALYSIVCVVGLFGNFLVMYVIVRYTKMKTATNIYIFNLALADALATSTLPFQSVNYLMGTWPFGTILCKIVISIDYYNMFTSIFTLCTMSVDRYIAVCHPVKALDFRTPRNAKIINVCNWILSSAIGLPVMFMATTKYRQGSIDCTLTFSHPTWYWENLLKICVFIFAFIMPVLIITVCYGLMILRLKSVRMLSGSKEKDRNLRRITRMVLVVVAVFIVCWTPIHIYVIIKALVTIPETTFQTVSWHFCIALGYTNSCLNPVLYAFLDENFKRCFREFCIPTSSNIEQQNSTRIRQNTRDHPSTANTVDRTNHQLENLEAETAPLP
Method in brief: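 PathHunter U2OS cells stably express tagged human MOPr and tagged arrestin-3. Recruitment reconstitutes β-galactosidase, read by luminescence. DAMGO 10 μM was applied for 90 min, with inhibitor (30 μM) added 30 min before; n = 3.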

[8] = molecular target: Tyrosine-protein kinase Lck (Homo sapiens) (UniProt P06239); test: Inhibition of human Lck assessed as remaining activity at 1 uM in presence of 32ATP relative to control; method in brief: as §2
Chain of Tyrosine-protein kinase Lck (Homo sapiens) (P06239 2-509 limits assumed): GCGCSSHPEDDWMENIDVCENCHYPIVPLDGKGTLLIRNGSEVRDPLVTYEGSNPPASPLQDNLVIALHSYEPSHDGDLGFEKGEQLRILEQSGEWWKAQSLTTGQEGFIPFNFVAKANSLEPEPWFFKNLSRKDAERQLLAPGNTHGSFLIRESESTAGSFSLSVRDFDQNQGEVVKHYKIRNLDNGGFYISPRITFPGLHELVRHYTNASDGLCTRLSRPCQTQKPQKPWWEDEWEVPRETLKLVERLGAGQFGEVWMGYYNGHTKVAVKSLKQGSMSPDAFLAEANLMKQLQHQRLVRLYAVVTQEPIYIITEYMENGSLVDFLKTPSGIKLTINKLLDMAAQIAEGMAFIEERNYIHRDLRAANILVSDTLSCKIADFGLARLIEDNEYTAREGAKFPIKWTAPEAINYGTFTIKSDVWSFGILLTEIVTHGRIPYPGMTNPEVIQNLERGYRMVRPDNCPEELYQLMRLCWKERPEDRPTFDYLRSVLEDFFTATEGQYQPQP

[9] = molecular target: Protein kinase C alpha type (Homo sapiens) (UniProt P17252); test: Inhibition of human PKCalpha assessed as remaining activity at 1 uM in presence of 32ATP relative to control; method in brief: as §2
[10] = molecular target: Ribosomal protein S6 kinase alpha-5 (Homo sapiens) (UniProt O75582); test: Inhibition of human MSK1 assessed as remaining activity at 1 uM in presence of 32ATP relative to control; method in brief: as §2
[11] = molecular target: Ribosomal protein S6 kinase alpha-1 (Homo sapiens) (UniProt Q15418); test: Inhibition of human RSK1 assessed as remaining activity at 1 uM in presence of 32ATP relative to control; method in brief: as §2
Chain of Ribosomal protein S6 kinase alpha-1 (Homo sapiens) (Q15418 whole entry): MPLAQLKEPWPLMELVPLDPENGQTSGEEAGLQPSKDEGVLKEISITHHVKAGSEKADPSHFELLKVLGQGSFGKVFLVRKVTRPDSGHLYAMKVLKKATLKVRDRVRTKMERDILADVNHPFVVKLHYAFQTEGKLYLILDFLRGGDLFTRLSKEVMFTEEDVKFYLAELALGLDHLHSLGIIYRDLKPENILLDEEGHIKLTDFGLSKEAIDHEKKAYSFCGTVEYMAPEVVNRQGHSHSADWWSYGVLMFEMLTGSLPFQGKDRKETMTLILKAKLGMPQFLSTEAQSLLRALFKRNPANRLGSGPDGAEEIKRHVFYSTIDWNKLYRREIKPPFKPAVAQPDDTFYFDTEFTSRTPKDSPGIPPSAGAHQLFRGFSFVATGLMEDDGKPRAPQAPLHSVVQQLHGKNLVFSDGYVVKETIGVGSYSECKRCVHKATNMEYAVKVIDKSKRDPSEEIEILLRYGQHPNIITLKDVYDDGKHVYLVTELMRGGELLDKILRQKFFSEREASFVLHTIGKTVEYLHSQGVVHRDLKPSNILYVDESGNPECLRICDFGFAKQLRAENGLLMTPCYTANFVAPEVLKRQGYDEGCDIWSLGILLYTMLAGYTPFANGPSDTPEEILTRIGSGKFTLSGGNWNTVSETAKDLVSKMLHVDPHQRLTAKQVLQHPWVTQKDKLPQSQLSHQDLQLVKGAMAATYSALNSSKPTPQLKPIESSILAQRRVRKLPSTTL

[12] = molecular target: Mu-type opioid receptor (Rattus norvegicus) (UniProt P33535); test: Inhibition of MOPr desensitization (unknown origin) assessed as drop in maximum morphine response at 30 uM incubated for 15 mins relative to control
Target sequence in this assay (P33535 whole entry, looked up, the tested form may be a part): as the sequence (P33535 whole entry, the tested form may be a part) above

Homo sapiens = species on record: Homo sapiens; test: Inhibition of CAMKK (unknown origin) at 1 uM in presence of 32ATP relative to control; method in brief: as §1

Chain of Aurora kinase B (Homo sapiens) (Q96GD4 whole entry): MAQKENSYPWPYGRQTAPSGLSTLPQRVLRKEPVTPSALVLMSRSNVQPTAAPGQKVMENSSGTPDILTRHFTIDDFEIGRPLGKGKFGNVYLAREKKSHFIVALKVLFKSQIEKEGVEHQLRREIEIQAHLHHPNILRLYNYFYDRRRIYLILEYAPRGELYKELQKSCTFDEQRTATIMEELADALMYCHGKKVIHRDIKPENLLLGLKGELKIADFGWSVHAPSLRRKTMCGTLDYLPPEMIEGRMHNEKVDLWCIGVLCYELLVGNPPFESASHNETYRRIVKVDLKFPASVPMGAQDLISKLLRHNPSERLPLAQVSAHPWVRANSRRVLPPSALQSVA

## Cn1c(CNc2cccc(C(=O)NCc3ccccc3C(F)(F)F)c2)nnc1-c1ccncc1
[1]
  Activity: 92%
[2]
  Activity: 53%
[3]
  IC50: 0.29 µM
[4]
  Activity: 107%
[5]
  Activity: 69%
[6]
  inhibition: Active
[7]
  inhibition: Active
[8]
  Activity: 94%
[9]
  Activity: 96%
[10]
  Activity: 10%
[11]
  Activity: 48%
[12]
  inhibition: 44%
Homo sapiens
  inhibition: < 20%
